Screens from PubChem.
An excerpt weighted towards active compounds, which were near 4% of everything screened.
OX1R antag-1: OX1R (HCRTR1) antagonists, primary screen, fluorescence, CHO/OX1R cells, Fluo-8 calcium, orexin A; Orexin/Hypocretin receptor type 1 (Homo sapiens), O43613; Fluo-8 calcium fluorescence; inhibition, % at 5 µM; 330,000 tested, 0.43% active; AID 434989, 2010;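 active = inhibition above its plate's threshold, mean inhibition of all tested compounds on the plate plus 3 SD, cut at about 37% in these data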
Target sequence (O43613 whole entry, looked up): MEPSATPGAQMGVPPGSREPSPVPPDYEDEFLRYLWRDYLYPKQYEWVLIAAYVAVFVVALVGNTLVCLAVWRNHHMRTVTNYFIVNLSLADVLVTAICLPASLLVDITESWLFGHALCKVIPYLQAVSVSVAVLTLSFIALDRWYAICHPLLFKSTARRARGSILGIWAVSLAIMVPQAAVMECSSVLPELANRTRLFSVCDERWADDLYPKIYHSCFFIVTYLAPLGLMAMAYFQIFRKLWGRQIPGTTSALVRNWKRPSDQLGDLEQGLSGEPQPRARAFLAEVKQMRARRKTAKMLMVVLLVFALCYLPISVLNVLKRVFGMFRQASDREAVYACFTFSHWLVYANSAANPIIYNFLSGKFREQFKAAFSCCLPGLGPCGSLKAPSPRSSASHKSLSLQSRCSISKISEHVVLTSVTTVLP
TAAR1 antagonist: human TAAR1 antagonists, primary screen, Fluo-8 calcium fluorescence, CHO RD-HGA16 cells. Trace amine-associated receptor 1 (Homo sapiens), Q96RJ0. antagonist. inhibition, % at 3 µM. 360,000 tested, 1.5% active. AID 624466, 2012;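 active = inhibition above a per-plate cutoff, the mean inhibition of test compounds on that plate plus 3 SD, cut at about 49% in these data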
Target sequence (Q96RJ0 whole entry, looked up): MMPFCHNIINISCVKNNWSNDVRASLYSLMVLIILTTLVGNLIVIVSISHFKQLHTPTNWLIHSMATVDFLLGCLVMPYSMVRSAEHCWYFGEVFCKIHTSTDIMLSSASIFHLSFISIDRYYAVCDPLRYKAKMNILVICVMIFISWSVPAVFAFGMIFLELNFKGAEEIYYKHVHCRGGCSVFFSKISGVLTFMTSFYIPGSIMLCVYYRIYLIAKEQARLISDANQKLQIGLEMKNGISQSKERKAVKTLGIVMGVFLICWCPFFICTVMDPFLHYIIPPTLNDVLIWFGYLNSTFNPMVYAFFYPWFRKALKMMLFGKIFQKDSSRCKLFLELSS
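Assay system: RD-HGA16 CHO cells with stable hTAAR1 and Gα16 / Reagent: EC80 β-phenethylamine stimulus / Doses: 3 µM, single point / Timing: dye loading 75 min at 37 °C, then 30 min room temperature / Measured by: Fluo-8 intracellular calcium dye fluorescence, real-time kinetic reads / Controls: vehicle wells and EC80 agonist wells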
CHO parental Ca: ATP-evoked calcium signal inhibitors, parental CHO, primary screen, counter-screen for OX1R antagonist project, cell-based, fluorescence, Fluo-8 calcium dye | 330,000 tested, 0.63% active | inhibition, % at 5.6 µM | parental CHO-K1, ATP-induced calcium, Fluo-8 fluorescence | AID 463079, 2010;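 active = inhibition above that plate's mean sample inhibition plus 3 SD, cut at about 26% in these data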
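Assay system: untransfected parental CHO cell line. Also added: ATP agonist challenge. Dosing: one dose, 5.6 µM nominal. Measured by: Fluo-8 fluorescence. Read-out: % inhibition. Benchmarks: ATP wells versus no-ATP DMSO wells. Repeats: no replicates.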
TAAR1 ag: human TAAR1 agonists, primary screen, Fluo-8 calcium fluorescence, CHO RD-HGA16 cells; vehicle wells 0%, saturating PEA agonist 100%; activation, % at 3 µM; 360,000 tested, 0.99% active; AID 624467, 2012;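 active = activation above the mean activation of all test compounds in the run plus 3 SD, cut at about 38% in these data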
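Benchmarks: low control DMSO, high control PEA (EC100); System: CHO RD-HGA16 cells carrying human TAAR1 plus Gα16; Detection: Fluo-8 fluorescence, 5 s baseline then 140 s kinetic read; Schedule: 17-24 h plating, Fluo-8 75 min 37 °C, 30 min RT; Read-out basis: % activation from peak over basal fluorescence ratio, DMSO-to-PEA scaled.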
OX1R antag-2: antagonists of human orexin 1 receptor (OX1R); Orexin/Hypocretin receptor type 1 (Homo sapiens), O43613; OX1R-expressing cells, FRET antagonist read-out; inhibition, % at 6.6 µM; 330,000 tested, 1.8% active; AID 485270, 2010; in the data active = inhibition mostly above about 38%, no sharp cut-off; inactive = mostly below about 40%
OX1R HTRF confirm: OX1R (HCRTR1) antagonists, confirmation, cell-based, HTRF. 1,800 tested, 49% active. inhibition, % at 6.6 µM. shares compounds with OX1R antag-2. OX1R-expressing cells, HTRF antagonist assay; in the data active = inhibition above about 55%;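 note: CHO cells expressing OX1R stimulated with orexin A at about EC80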
CHO-K1 HTRF cnt: signal inhibition in parental CHO-K1 cells, counter-screen for OX1R antagonist project, cell-based, HTRF | shares compounds with OX1R antag-2 | HTRF counterscreen | inhibition, % at 6.6 µM | 1,800 tested, 48% active; in the data active = inhibition above about 17%
Of the large screens only hits and unclear results are named; the others gave an inactive call (follow-up assays come after a bar, where shown).

O=C(Nc1ccc(Cl)c(-c2nc3ccccc3[nH]2)c1)c1ccc2c(c1)OCO2	OX1R antag-2 82 | OX1R HTRF confirm 84 | CHO-K1 HTRF cnt inactive
O=[N+]([O-])c1ccc(/C=N/Nc2nc(NCc3ccccc3)nc(N3CCOCC3)n2)cc1	none
COc1cccc(NC(=O)Nc2ccc3c(c2)N(C)C(=O)CS3)c1	TAAR1 antagonist 69, OX1R antag-2 82 | OX1R HTRF confirm inactive | CHO-K1 HTRF cnt inactive
NC(=O)c1ccc(N=C2C(=O)Nc3ccc([N+](=O)[O-])cc32)cc1	OX1R antag-2 84 | OX1R HTRF confirm 64 | CHO-K1 HTRF cnt 72
COc1ccc(OC)c(Nc2nc(N)nc(-c3cc4ccccc4o3)n2)c1	OX1R antag-2 80 | OX1R HTRF confirm inactive | CHO-K1 HTRF cnt inactive
C[C@@H]1CN([C@@H](C)CO)C(=O)c2cc(Br)cnc2O[C@@H]1CN(C)C(=O)c1ccc(F)cc1	none (no result: OX1R antag-1, CHO parental Ca, OX1R antag-2)
O=C(N[C@H](Cc1ccccc1)C(=O)NCCN1CCOCC1)[C@H]1O[C@@H](n2ccc(=O)[nH]c2=O)[C@H](O)[C@@H]1O	none (no result: OX1R antag-1, CHO parental Ca, OX1R antag-2)
CCOC(=O)Cn1c(=O)oc2cc(S(=O)(=O)N(CCN(C)C)Cc3ccccc3)ccc21	none
C[C@@H](NC(=O)C1(c2ccccc2)CCN(C(=O)OC(C)(C)C)CC1)C(=O)N[C@@H](C(=O)O)c1ccccc1	OX1R antag-2 87 | OX1R HTRF confirm inactive | CHO-K1 HTRF cnt inactive
C[C@H](CO)N1C[C@H](C)[C@@H](CN(C)C(=O)Nc2ccc(C(F)(F)F)cc2)OCc2cn(nn2)CCCC1=O	none (no result: OX1R antag-1, CHO parental Ca, OX1R antag-2)
C/C(=N\Nc1nnc2c3ccccc3n(C)c2n1)c1ccc(C)o1	OX1R antag-2 93 | OX1R HTRF confirm 96 | CHO-K1 HTRF cnt 17
COC(=O)/C=c1/s/c(=C(/C#N)C(=O)N2CCCCC2)n(-c2ccccc2)c1=O	none
CN1C2=CC=CC=CC2=[N+](C)C12C=CC(=[N+]([O-])[O-])C=C2[N+](=O)[O-] (stereo not given)	OX1R antag-2 144 | OX1R HTRF confirm 68 | CHO-K1 HTRF cnt 90
CCn1cc(S(=O)(=O)Nc2ccc(Cl)cc2F)cn1	none
COc1ccc(C(CNC(=O)C(=O)NC2CCCCC2)N2CCN(C)CC2)cc1 (stereo not given)	none
Fc1ccc(-c2csc3[n+]2CCS3)cc1	none
Cc1ccccc1Cn1nc(C)c(NC(=O)c2noc3c2CC(C(C)(C)C)CC3)c1C (stereo not given)	none
O=C(Nc1cccc(-c2nnc(-c3ccccc3)o2)c1)c1ccc(Br)o1	OX1R antag-2 87 | OX1R HTRF confirm inactive | CHO-K1 HTRF cnt inactive
COc1ccc2[nH]c3c(N4CCc5ccccc5C4)ncnc3c2c1	none
CCN(CC)C1=NS(=O)(=O)c2cc([N+](=O)[O-])ccc21	OX1R antag-2 active | OX1R HTRF confirm inactive | CHO-K1 HTRF cnt 97
CC(NCC(O)c1ccc([N+](=O)[O-])cc1)C12CC3CC(CC(C3)C1)C2 (stereo not given)	none
COc1ccc2nc(-c3ccccc3)cc(C(=O)N3CCC3)c2c1	none
O=C(NN=Cc1c(O)ccc2ccccc12)c1ccncc1	none (no result: OX1R antag-1, CHO parental Ca, OX1R antag-2)
Cc1ccc(NC(=O)COC(=O)c2cccc(N3C(=O)c4ccccc4C3=O)c2)cc1	none
C=CCNC(=O)CCC(=O)NNc1nc2ccccc2c2nc(-c3ccccc3)nn12	OX1R antag-2 84 | OX1R HTRF confirm 86 | CHO-K1 HTRF cnt inactive
CCCOc1cccc(NC(=O)c2cc(C)oc2C)c1	OX1R antag-2 78 | OX1R HTRF confirm inactive | CHO-K1 HTRF cnt inactive
O=C(CNC(=O)c1cccs1)NCC(=O)OCC(=O)c1ccc([N+](=O)[O-])cc1	OX1R antag-2 103 | OX1R HTRF confirm inactive | CHO-K1 HTRF cnt 43
O=C(NC1CCCCC1)Oc1cccc2ccccc12	none
CCCSc1ccc([C@H]2N[C@@](C)(C(=O)OC)[C@H]3C(=O)N(C)C(=O)[C@@H]23)cc1OC	none
CC(C)c1ccc(-c2nn(-c3ccccc3)cc2C2C(C#N)=C(N)OC3=C2C(=O)CC(C)(C)C3)cc1 (stereo not given)	none
COc1ccc(NC(=O)c2nc(C)n(-c3ccc([N+](=O)[O-])cc3)n2)cc1	OX1R antag-2 107 | OX1R HTRF confirm inactive | CHO-K1 HTRF cnt 33
COC(=O)N1C[C@H](Oc2ncccn2)[C@H]2C[C@@H]1c1ccccc1O2	none (no result: OX1R antag-1, CHO parental Ca, OX1R antag-2)
CCOC(=O)c1cc2[nH]c3ccccc3c2[n+](-c2ccc([N+](=O)[O-])cc2)c1N	OX1R antag-2 138 | OX1R HTRF confirm 57 | CHO-K1 HTRF cnt 69
O=[N+]([O-])c1ccc(/C=N/NC(=S)Nc2ccccc2)o1	none
COc1ccc2nc(COC(=O)c3ccco3)c(C(C)=O)[n+]([O-])c2c1	OX1R antag-2 125 | OX1R HTRF confirm inactive | CHO-K1 HTRF cnt 35
CC1Cc2ccccc2N1C(=O)CCS(=O)(=O)c1cccc2nonc12 (stereo not given)	OX1R antag-2 85 | OX1R HTRF confirm inactive | CHO-K1 HTRF cnt 23
CCOc1cc(/C=C2\NC(=O)NC2=O)cc([N+](=O)[O-])c1O	OX1R antag-2 128 | OX1R HTRF confirm 58 | CHO-K1 HTRF cnt 69
CCc1cc[n+](-c2nc([O-])sc2C=O)cc1	OX1R antag-2 149 | OX1R HTRF confirm inactive | CHO-K1 HTRF cnt 62
O=C(NCC(c1cccs1)N1CCOCC1)c1cc([N+](=O)[O-])cc([N+](=O)[O-])c1 (stereo not given)	OX1R antag-2 112 | OX1R HTRF confirm inactive | CHO-K1 HTRF cnt 58
COC(=O)Nc1nn(-c2ccc(OC)cc2)c(=O)c(C#N)c1C	OX1R antag-2 166 | OX1R HTRF confirm 59 | CHO-K1 HTRF cnt 91
C=CCCC1CN(CC=C)S(=O)(=O)c2c(F)cccc2O1 (stereo not given)	none (no result: OX1R antag-1, CHO parental Ca, OX1R antag-2)
Cc1cc(C)n2nc(-c3cccc(Br)c3)cc2n1	OX1R antag-2 85 | OX1R HTRF confirm 90 | CHO-K1 HTRF cnt inactive
O=Cc1cn[nH]c1-c1ccccc1	none
CN(C(=O)CSc1nc2ccc([N+](=O)[O-])cc2s1)C1CCS(=O)(=O)C1 (stereo not given)	OX1R antag-2 83 | OX1R HTRF confirm 70 | CHO-K1 HTRF cnt 40
O=C(O)CC1(CC(=O)NCc2csc(-c3cccs3)n2)CCCCC1	none
COc1ccc(C(=O)CSC2=C(C#N)C3(CCCCC3)C(C#N)=C(N)N2)cc1	none
CCOc1ccc(NC(=O)CCNC(=O)Cn2ccc3ccccc3c2=O)cc1	none (no result: TAAR1 antagonist, TAAR1 ag)
O=C1C(=O)N(CCN2CCOCC2)C(c2ccccn2)/C1=C(/O)c1ccccc1 (stereo not given)	OX1R antag-2 178.5 | OX1R HTRF confirm inactive | CHO-K1 HTRF cnt 36.0
Cc1ccnc(Sc2ccc([N+](=O)[O-])cn2)n1	OX1R antag-2 77 | OX1R HTRF confirm 71 | CHO-K1 HTRF cnt 71
